Active and inactive are the calls of the source. The calls are words filed in the database; no cut-off is given here.
Key:
[1] = target: T1, Protein-serine O-palmitoleoyltransferase porcupine (Mus musculus, UniProt Q9JJJ7); assay: Inhibition of porcupine-mediated Wnt signaling in mouse L-cells after 24 hrs by springerImage-Topflash reporter assay
T1 sequence (Q9JJJ7 whole entry): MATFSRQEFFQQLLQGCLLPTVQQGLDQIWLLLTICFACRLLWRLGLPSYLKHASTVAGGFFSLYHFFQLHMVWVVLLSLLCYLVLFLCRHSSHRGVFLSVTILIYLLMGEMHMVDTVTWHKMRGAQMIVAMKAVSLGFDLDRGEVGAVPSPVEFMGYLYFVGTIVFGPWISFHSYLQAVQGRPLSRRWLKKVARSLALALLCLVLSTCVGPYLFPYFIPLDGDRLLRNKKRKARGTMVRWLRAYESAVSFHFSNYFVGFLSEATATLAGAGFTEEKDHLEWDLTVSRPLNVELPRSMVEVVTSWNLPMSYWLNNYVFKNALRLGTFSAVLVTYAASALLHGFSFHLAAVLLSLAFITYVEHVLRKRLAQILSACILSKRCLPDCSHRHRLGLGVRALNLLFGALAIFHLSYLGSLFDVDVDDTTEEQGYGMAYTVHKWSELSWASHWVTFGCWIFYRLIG

[2] = Half life in mouse plasma at 2 uM in presence of NADPH by LC-MS/MS analysis; assay type: ADME, cell-free
[3] = Half life in ICR/CD-1 mouse liver S9 fraction at 2 uM in presence of NADPH by LC-MS/MS analysis; assay type: ADME, subcellular; conditions: s9, 2 µM
[4] = Stability in mouse plasma at 2 uM in presence of NADPH by LC-MS/MS analysis
[5] = target: T2, Protein-serine O-palmitoleoyltransferase porcupine (Homo sapiens) (UniProt Q9H237); assay: Inhibition of porcupine-mediated phosphorylation of dishevelled 2/3 in human HeLa cells at 1 uM after 24 hrs by Western blot analysis; assay type: cell-based
T2 sequence (whole entry): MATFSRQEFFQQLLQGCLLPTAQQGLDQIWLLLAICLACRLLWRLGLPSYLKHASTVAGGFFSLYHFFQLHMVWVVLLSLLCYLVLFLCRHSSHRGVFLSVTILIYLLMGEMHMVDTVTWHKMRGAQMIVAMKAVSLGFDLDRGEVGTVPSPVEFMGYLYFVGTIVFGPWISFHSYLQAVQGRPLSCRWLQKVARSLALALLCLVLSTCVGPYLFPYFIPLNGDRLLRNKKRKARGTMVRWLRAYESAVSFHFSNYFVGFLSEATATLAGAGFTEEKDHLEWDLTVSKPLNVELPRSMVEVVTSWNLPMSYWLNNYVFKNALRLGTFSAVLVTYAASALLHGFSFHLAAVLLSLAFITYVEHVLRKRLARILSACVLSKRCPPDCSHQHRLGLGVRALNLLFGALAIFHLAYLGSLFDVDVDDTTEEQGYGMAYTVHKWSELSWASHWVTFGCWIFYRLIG
How it was run: (§1)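 HeLa cells, which have high cell-autonomous Wnt signalling, were treated for 24 h with compound, the LGK974 reference or DMSO vehicle. Cell lysates were then analysed by Western blot for phosphorylation of LRP6 and of Dvl2/3, used as biochemical markers of Wnt pathway activity.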

[6] = target: T2, Protein-serine O-palmitoleoyltransferase porcupine (Homo sapiens); assay: Inhibition of porcupine-mediated phosphorylation of LRP6 in human HeLa cells at 1 uM after 24 hrs by Western blot analysis; assay type: cell-based; how it was run: as §1

Compound	EC50 [1]	other results
O=C(Cn1cc(-c2ccncc2)nn1)Nc1ccc(-c2ccccc2)cn1	9 nM	t1/2 [2]: 100 min; t1/2 [3]: 200 min
O=C(Cn1nnc(-c2ccccn2)c1-c1ccccc1)Nc1ccc(-c2ccccc2)cn1	2500 nM	–
O=C(Cn1nnc(-c2ccncc2)c1-c1ccccc1)Nc1ncc(-c2ccccc2)cn1	8 nM	–
O=C(Cn1nnc(-c2ccncc2)c1-c1ccccc1)Nc1cccc(-c2ccccc2)c1	270 nM	–
O=C(Cn1nnc(-c2ccccc2)c1-c1ccccc1)Nc1ccc(-c2ccccc2)cn1	400 nM	–
O=C(Cn1nnc(-c2ccccc2C(F)(F)F)c1-c1ccccc1)Nc1ccc(-c2ccccc2)cn1	500 nM	–
COc1ccc(-c2nnn(CC(=O)Nc3ccc(-c4ccccc4)cn3)c2-c2ccccc2)cc1	18 nM	–
O=C(Cn1nnc(-c2ccncc2)c1-c1ccccc1)Nc1ncc(-c2ccccc2)s1	80000 nM	–
O=C(Cn1nnc(-c2ccncc2)c1-c1ccccc1)Nc1ccc(-c2cccnc2)cc1	200 nM	–
O=C(Cn1cc(-c2ccccc2)nn1)Nc1ccc(-c2ccccc2)cn1	> 5000 nM	–
CCOC(=O)c1ccc(-c2c(-c3ccncc3)nnn2CC(=O)Nc2ccc(-c3ccccc3)cn2)cc1	0.7 nM	–
CC(C(=O)Nc1ccc(-c2ccccc2)cn1)n1nnc(-c2ccncc2)c1-c1ccccc1 (stereo unspecified)	3 nM	–
O=C(Cn1nnc(-c2cccnc2)c1-c1ccccc1)Nc1ccc(-c2ccccc2)cn1	5 nM	–
O=C(Cn1nnc(-c2ccncc2)c1-c1ccccc1)Nc1ccc(-c2ccncc2)cc1	7 nM	–
O=C(Cn1nnc(-c2ccncc2)c1-c1ccccc1)Nc1ccc(-c2cccnc2)cn1	> 1000 nM	–
O=C(CSc1nnc(-c2ccncc2)n1-c1ccccc1)Nc1ccc(-c2cccnc2)cc1	–	t1/2 [2]: < 5 min; t1/2 [3]: 15 min
O=C(Cn1nnc(-c2ccncc2)c1-c1ccccc1)Nc1ccc(-c2cncnc2)cn1	1.8 nM	–
O=C(Cn1nnc(-c2ccncc2)c1-c1ccccc1)Nc1ccc(N2CCCCC2)cn1	> 1000 nM	–
O=C(Cn1nnc(-c2ccncc2)c1-c1ccccc1)Nc1ccc(N2CCCCC2)cc1	8 nM	–
COc1ccccc1-c1c(-c2ccncc2)nnn1CC(=O)Nc1ccc(-c2ccccc2)cn1	9 nM	–
O=C(Cn1cc(-c2ccccn2)nn1)Nc1ccc(-c2ccccc2)cn1	> 5000 nM	–
O=C(Cn1cc(-c2cccnc2)nn1)Nc1ccc(-c2ccccc2)cn1	100 nM	–
O=C(Cn1nnc(-c2ccncc2)c1-c1cccc2ccccc12)Nc1ccc(-c2ccccc2)cn1	6.5 nM	–
O=C(Cn1nnc(-c2ccncc2)c1-c1ccccc1)Nc1ccc(-c2ccccn2)cc1	1.8 nM	–
Cc1ccccc1-c1c(-c2ccncc2)nnn1CC(=O)Nc1ccc(-c2ccccc2)cn1	40 nM	–
CCC(C(=O)Nc1ccc(-c2ccccc2)cn1)n1nnc(-c2ccncc2)c1-c1ccccc1 (stereo unspecified)	12 nM	–

The remaining compounds from weak to strong by EC50 [1], led by results:

EC50 [1]	Compound	other results
0.65 nM	O=C(Cn1nnc(-c2ccncc2)c1-c1ccccc1)Nc1ccc(-c2ccsc2)cn1	–
0.6 nM	O=C(Cn1nnc(-c2ccncc2)c1-c1ccccc1)Nc1ccc(-c2ccoc2)cn1	–
0.6 nM	O=C(Cn1nnc(-c2ccnc(C(F)(F)F)c2)c1-c1ccccc1)Nc1ccc(-c2ccccc2)cn1	–
0.48 nM	N#Cc1ccc(-c2c(-c3ccncc3)nnn2CC(=O)Nc2ccc(-c3ccccc3)cn2)cc1	–
0.4 nM	Cc1cccc(-c2c(-c3ccncc3)nnn2CC(=O)Nc2ccc(-c3ccccc3)cn2)c1	–
0.4 nM	O=C(Cn1nnc(-c2ccncc2)c1-c1ccccc1)Nc1ccc(-c2ccco2)cn1	–
0.3 nM	O=C(Cn1nnc(-c2ccncc2)c1-c1ccc(C(F)(F)F)cc1)Nc1ccc(-c2ccccc2)cn1	–
0.2 nM	O=C(Cn1nnc(-c2ccncc2)c1-c1ccc(F)cc1)Nc1ccc(-c2ccccc2)cn1	–
0.2 nM	O=C(Cn1nnc(-c2ccncc2)c1-c1ccccc1)Nc1ccc(-c2ccccc2)nc1	–
0.18 nM	COc1ccc(-c2c(-c3ccncc3)nnn2CC(=O)Nc2ccc(-c3ccccc3)cn2)cc1	–
0.14 nM	Cc1cc(-c2nnn(CC(=O)Nc3ccc(-c4ccccc4)cn3)c2-c2ccccc2)ccn1	–
0.13 nM	O=C(Cn1nnc(-c2ccnc(F)c2)c1-c1ccccc1)Nc1ccc(-c2ccccc2)cn1	–
0.08 nM	O=C(Cn1nnc(-c2ccncc2)c1-c1ccccc1)Nc1ccc(-c2ccccc2)cn1	half-life at 2 µM [4]: > 240 min; t1/2 [2]: 130 min; inhibition [5]: Active; inhibition [6]: Active

Source: ChEMBL document CHEMBL3870337, “Development of a triazole class of highly potent Porcn inhibitors” (Bioorg Med Chem Lett, 2016)
